Measured values taken from ChEMBL document CHEMBL1135162, “Synthesis and evaluation of N-substituted 1,4-oxazepanyl Sordaricins as selective fungal EF-2 inhibitors” (2002).
In brackets after ≈: the same amount, converted by molar mass.

What was measured:
Format in all cases: functional
Aspergillus fumigatus = assay: Tested for in vitro antifungal activity against Aspergillus fumigatus ATCC 26430
Outline: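 Mould grown in microplates in RPMI1640 buffered at pH 7.0, incubated at 30 °C. MIC is the lowest test-compound concentration that inhibits growth by 80%.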

Candida albicans [1] = assay: Tested for in vitro antifungal activity against Candida albicans ATCC 24433
Outline: (§1)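 Microplate growth assay in RPMI1640 medium buffered at pH 7.0, incubated at 35 °C. MIC is the lowest test-compound concentration that inhibits fungal growth by 80%.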

Candida albicans [2] = assay: Tested for in vitro antifungal activity against Candida albicans ATCC 24433 in the presence of horse serum (20%)
Outline: (§2)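 RPMI1640 medium buffered at pH 7.0, with 20% horse serum added for the incubation. Microplates incubated at 35 °C. MIC is the lowest concentration giving 80% inhibition of fungal growth.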

Candida albicans [3] = assay: Tested for in vitro antifungal activity against Candida albicans ATCC 64550; outline: as §1
Candida albicans [4] = assay: Tested for in vitro antifungal activity against Candida albicans SANK51486; outline: as §1
Candida albicans [5] = assay: Tested for in vitro antifungal activity against Candida albicans SANK51486 in the presence of horse serum (20%); outline: as §2
Candida albicans [6] = assay: Tested for in vitro antifungal activity against Candida albicans TIMM3164; outline: as §1
Candida parapsilosis = assay: Tested for in vitro antifungal activity against Candida parapsilosis ATCC 90018; conditions: Lodderomyces parapsilosis; outline: as §1
Cryptococcus neoformans = assay: Tested for in vitro antifungal activity against Cryptococcus neoformans TIMM1855
Outline: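 Yeast grown in microplates in yeast nitrogen base buffered at pH 7.0, incubated at 35 °C. MIC is the lowest concentration inhibiting growth by 80%.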

Candida tropicalis = assay: Tested for in vitro antifungal activity against Candida tropicalis ATCC750; outline: as §1
Nakaseomyces glabratus = assay: Tested for in vitro antifungal activity against Candida glabrata ATCC 90030; outline: as §1

| Compound | MIC (Aspergillus fumigatus) [µg/mL] | MIC (Candida albicans [1]) [µg/mL] | MIC (Candida albicans [2]) [µg/mL] | MIC (Candida albicans [3]) [µg/mL] | MIC (Candida albicans [4]) [µg/mL] | MIC (Candida albicans [5]) [µg/mL] | MIC (Candida albicans [6]) [µg/mL] | MIC (Candida parapsilosis) [µg/mL] | MIC (Cryptococcus neoformans) [µg/mL] | MIC (Candida tropicalis) [µg/mL] | MIC (Nakaseomyces glabratus) [µg/mL] |
| --- | --- | --- | --- | --- | --- | --- | --- | --- | --- | --- | --- |
| CO[C@H]1CN(Cc2ccc3c(c2)OCO3)C[C@H](OCC23C[C@@H]4[C@H](C)CC[C@H]4C4(C=O)CC2C=C(C(C)C)C34C(=O)O)O[C@@H]1C (stereo not given in full) | > 16 | 0.031 (≈ 0.0508 µM) | 1 | 0.031 (≈ 0.0508 µM) | 0.016 (≈ 0.0262 µM) | 0.5 | 0.031 (≈ 0.0508 µM) | > 16 | 2 (≈ 3.28 µM) | 0.25 (≈ 0.41 µM) | 0.5 (≈ 0.82 µM) |
| CO[C@H]1CN(CC=C(Cl)Cl)C[C@H](OCC23C[C@@H]4[C@H](C)CC[C@H]4C4(C=O)CC2C=C(C(C)C)C34C(=O)O)O[C@@H]1C (stereo not given in full) | > 16 | ≤ 0.031 | 2 | 0.063 (≈ 0.108 µM) | ≤ 0.031 | 1 | ≤ 0.031 | > 16 | 8 (≈ 13.7 µM) | 0.5 (≈ 0.855 µM) | 1 (≈ 1.71 µM) |
| CO[C@H]1CN(Cc2ccc(SC)cc2)C[C@H](OCC23C[C@@H]4[C@H](C)CC[C@H]4C4(C=O)CC2C=C(C(C)C)C34C(=O)O)O[C@@H]1C (stereo not given in full) | > 16 | 0.063 (≈ 0.103 µM) | 4 | 0.125 (≈ 0.204 µM) | ≤ 0.031 | 2 | 0.063 (≈ 0.103 µM) | > 16 | > 16 | 0.5 (≈ 0.817 µM) | 2 (≈ 3.27 µM) |
| C=C(CF)CN1C[C@H](OCC23C[C@@H]4[C@H](C)CC[C@H]4C4(C=O)CC2C=C(C(C)C)C34C(=O)O)O[C@H](C)[C@@H](OC)C1 (stereo not given in full) | > 16 | ≤ 0.031 | 0.5 | ≤ 0.031 | ≤ 0.031 | 0.5 | ≤ 0.031 | > 16 | 0.25 (≈ 0.456 µM) | 0.25 (≈ 0.456 µM) | 0.5 (≈ 0.913 µM) |
| COc1cccc(CN2C[C@H](OCC34C[C@@H]5[C@H](C)CC[C@H]5C5(C=O)CC3C=C(C(C)C)C45C(=O)O)O[C@H](C)[C@@H](OC)C2)c1 (stereo not given in full) | > 16 | 0.063 (≈ 0.106 µM) | 2 | 0.125 (≈ 0.21 µM) | ≤ 0.031 | 2 | 0.063 (≈ 0.106 µM) | > 16 | 2 (≈ 3.36 µM) | 0.5 (≈ 0.839 µM) | 8 (≈ 13.4 µM) |
| CC(C)C1=CC2CC3(C=O)[C@@H]4CC[C@@H](C)[C@H]4CC2(CSC2CCCCC2)C13C(=O)O (stereo not given in full) | > 8 | 0.031 (≈ 0.072 µM) | 8 | 0.125 (≈ 0.29 µM) | ≤ 0.016 | 4 | 0.063 (≈ 0.146 µM) | > 8 | > 8 | 2 (≈ 4.64 µM) | 0.031 (≈ 0.072 µM) |
| C/C=C/C=C\C(=O)O[C@H]1[C@H](O)[C@H](OCC23C[C@@H]4[C@H](C)CC[C@H]4C4(C=O)CC2C=C(C(C)C)C34C(=O)O)O[C@H](C)[C@H]1OC (stereo not given in full) | > 4 | 0.5 (≈ 0.852 µM) | 4 | 0.5 (≈ 0.852 µM) | 0.25 (≈ 0.426 µM) | – | 0.5 (≈ 0.852 µM) | > 4 | 0.25 (≈ 0.426 µM) | 0.5 (≈ 0.852 µM) | > 4 |
| CO[C@H]1CN(Cc2ccc(Cl)cc2)C[C@H](OCC23C[C@@H]4[C@H](C)CC[C@H]4C4(C=O)CC2C=C(C(C)C)C34C(=O)O)O[C@@H]1C (stereo not given in full) | > 32 | ≤ 0.063 | 8 | ≤ 0.063 | ≤ 0.063 | 4 | ≤ 0.063 | > 32 | 4 (≈ 6.66 µM) | 0.5 (≈ 0.833 µM) | 1 (≈ 1.67 µM) |
| CO[C@H]1CN(Cc2ccc(C(F)(F)F)cc2)C[C@H](OCC23C[C@@H]4[C@H](C)CC[C@H]4C4(C=O)CC2C=C(C(C)C)C34C(=O)O)O[C@@H]1C (stereo not given in full) | > 32 | 0.5 (≈ 0.789 µM) | 32 | 1 (≈ 1.58 µM) | 0.25 (≈ 0.394 µM) | 16 | 0.5 (≈ 0.789 µM) | > 32 | > 32 | 2 (≈ 3.16 µM) | 8 (≈ 12.6 µM) |
| C=CCN1C[C@H](OCC23C[C@@H]4[C@H](C)CC[C@H]4C4(C=O)CC2C=C(C(C)C)C34C(=O)O)O[C@H](C)[C@@H](OC)C1 (stereo not given in full) | > 16 | 0.063 (≈ 0.122 µM) | 0.25 | 0.063 (≈ 0.122 µM) | 0.031 (≈ 0.0601 µM) | 0.25 | 0.063 (≈ 0.122 µM) | > 16 | > 16 | 0.5 (≈ 0.97 µM) | 0.25 (≈ 0.485 µM) |
| CO[C@H]1CN(CC=C(C)C)C[C@H](OCC23C[C@@H]4[C@H](C)CC[C@H]4C4(C=O)CC2C=C(C(C)C)C34C(=O)O)O[C@@H]1C (stereo not given in full) | > 16 | 0.25 (≈ 0.46 µM) | 2 | 0.5 (≈ 0.92 µM) | 0.125 (≈ 0.23 µM) | 1 | 0.25 (≈ 0.46 µM) | > 16 | > 16 | 2 (≈ 3.68 µM) | 16 (≈ 29.4 µM) |
| CO[C@H]1CN(Cc2ccc(C#N)cc2)C[C@H](OCC23C[C@@H]4[C@H](C)CC[C@H]4C4(C=O)CC2C=C(C(C)C)C34C(=O)O)O[C@@H]1C (stereo not given in full) | > 16 | 0.063 (≈ 0.107 µM) | 2 | 0.063 (≈ 0.107 µM) | ≤ 0.031 | 1 | 0.063 (≈ 0.107 µM) | > 16 | 8 (≈ 13.5 µM) | 0.5 (≈ 0.846 µM) | 2 (≈ 3.39 µM) |
| C=C(Br)CN1C[C@H](OCC23C[C@@H]4[C@H](C)CC[C@H]4C4(C=O)CC2C=C(C(C)C)C34C(=O)O)O[C@H](C)[C@@H](OC)C1 (stereo not given in full) | > 16 | 0.031 (≈ 0.0521 µM) | 1 | 0.031 (≈ 0.0521 µM) | 0.016 (≈ 0.0269 µM) | 0.5 | 0.031 (≈ 0.0521 µM) | > 16 | 0.25 (≈ 0.42 µM) | 0.125 (≈ 0.21 µM) | 0.25 (≈ 0.42 µM) |
| C=CCCN1C[C@H](OCC23C[C@@H]4[C@H](C)CC[C@H]4C4(C=O)CC2C=C(C(C)C)C34C(=O)O)O[C@H](C)[C@@H](OC)C1 (stereo not given in full) | > 16 | 0.125 (≈ 0.236 µM) | – | 0.25 (≈ 0.472 µM) | 0.063 (≈ 0.119 µM) | – | 0.125 (≈ 0.236 µM) | > 16 | > 16 | 1 (≈ 1.89 µM) | 4 (≈ 7.55 µM) |
| OC(Cn1cncn1)(Cn1cncn1)c1ccc(F)cc1F [FLUCONAZOLE] | – | – | – | 4 (≈ 13.1 µM) | – | – | 4 (≈ 13.1 µM) | – | – | – | – |
| CO[C@H]1CN(CC2=CCCCC2)C[C@H](OCC23C[C@@H]4[C@H](C)CC[C@H]4C4(C=O)CC2C=C(C(C)C)C34C(=O)O)O[C@@H]1C (stereo not given in full) | > 16 | 0.125 (≈ 0.219 µM) | 8 | 0.125 (≈ 0.219 µM) | 0.063 (≈ 0.111 µM) | 4 | 0.125 (≈ 0.219 µM) | > 16 | 8 (≈ 14 µM) | 1 (≈ 1.76 µM) | 4 (≈ 7.02 µM) |
| CO[C@H]1CN(Cc2ccccc2)C[C@H](OCC23C[C@@H]4[C@H](C)CC[C@H]4C4(C=O)CC2C=C(C(C)C)C34C(=O)O)O[C@@H]1C (stereo not given in full) | > 32 | ≤ 0.063 | 1 | ≤ 0.063 | ≤ 0.063 | 0.5 | 0.125 (≈ 0.221 µM) | > 32 | 4 (≈ 7.07 µM) | 0.25 (≈ 0.442 µM) | 0.5 (≈ 0.884 µM) |
